An excerpt weighted towards active compounds, which were near 2% of everything screened.
NR2E3 ag-1: activates human photoreceptor nuclear receptor NR2E3 | Q9Y5X4 | GST-NR2E3/biotin-RetCOR TR-FRET, 1536-well | inhibition of corepressor binding, % at 4.78 µM | hit rate 0.12% among 320,000;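 active means percent inhibition above the cutoff of mean plus 3 SD of all tested compounds, set per screening campaign, cut at about 20% in these data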;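 further: 0% = DMSO wells and 100% = biotin wells as full block of FRET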
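System: GST-NR2E3 and biotin-RetCOR proteins; probe or stimulus: 7 nM biotin-RetCOR; doses: compound at 4.8 µM, single dose; schedule: Compound–protein incubation for 5 h at 4 °C; detection: time-resolved FRET; read-out: percent inhibition; controls: biotin wells as high control, 0.6% DMSO wells as low control; format: 1536-well plates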
Rev-erbA mod: Rev-erb alpha (human) modulation | activity, % at 10 µM | AID 1259318 | Rev-erbα–FITC-DNA binding, fluorescence polarization, 90 min | hit rate 0.79% among 370,000;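 active means activity above about 14%, limit read from the data; passing the limit was not always enough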;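 further: 0% = DMSO wells with 35 nM protein and 100% = DMSO wells with 750 nM protein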
Target sequence (P20393 whole entry, looked up): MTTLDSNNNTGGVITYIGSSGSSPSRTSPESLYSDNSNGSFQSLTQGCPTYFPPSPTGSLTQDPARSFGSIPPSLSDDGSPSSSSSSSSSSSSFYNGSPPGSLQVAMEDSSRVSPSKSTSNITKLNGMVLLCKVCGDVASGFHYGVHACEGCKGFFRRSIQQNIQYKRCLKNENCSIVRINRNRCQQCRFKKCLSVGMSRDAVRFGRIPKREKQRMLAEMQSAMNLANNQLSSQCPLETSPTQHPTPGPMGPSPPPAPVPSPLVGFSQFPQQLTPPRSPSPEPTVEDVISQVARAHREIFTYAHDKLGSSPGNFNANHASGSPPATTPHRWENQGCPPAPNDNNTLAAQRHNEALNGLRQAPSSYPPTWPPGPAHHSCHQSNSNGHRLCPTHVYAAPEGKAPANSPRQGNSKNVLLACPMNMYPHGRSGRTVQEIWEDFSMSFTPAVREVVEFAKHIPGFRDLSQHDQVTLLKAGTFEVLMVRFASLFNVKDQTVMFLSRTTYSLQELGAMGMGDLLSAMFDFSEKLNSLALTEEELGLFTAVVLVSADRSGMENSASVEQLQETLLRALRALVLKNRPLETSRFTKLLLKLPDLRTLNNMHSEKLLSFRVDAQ
NR2E3 ag-2: activates human NR2E3 receptor. Q9Y5X4. hit rate 0.35% among 360,000. CHO-S Gal4-NCOR/VP16-NR2E3 two-hybrid, luciferase. inhibition of corepressor binding, % at 3.98 µM;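 active means inhibition above the mean of all tested compounds plus 3 SD, cut at about 70% in these data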;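 further: 0% = DMSO with NR2E3 transfected cells and 100% = cells lacking NR2E3 construct; higher means lower luciferase signal from less NR2E3 corepressor binding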
PG9 Ab binder: PG9 antibody binding by small molecule; TR-FRET gp120-PG9 antibody binding; inhibition, % at 6.7 µM; hit rate 0.43% among 360,000; in the data active means inhibition above about 8.5%
Neddyl block: cullin neddylation inhibition. TR-FRET cullin neddylation, biochemical. P61081+Q13564. AID 651699. hit rate 0.58% among 360,000. calls only at 25 µM; in the data active means inhibition above about 36%
NR2E3 ag confirm: NR2E3 agonism confirmed in two-hybrid assay; shares compounds with NR2E3 ag-2; CHO-S mammalian two-hybrid NR2E3-NCOR, luciferase luminescence; inhibition, % at 3.98 µM; hit rate 51% among 2,300; AID 624378;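 active means average inhibition above a cutoff equal to the mean inhibition of all tested compounds plus one SD, cut at about 70% in these data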;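 further: 0% = DMSO in NR2E3 cells and 100% = DMSO in cells lacking NR2E3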
GAL4-VP16 luc: reduces GAL4-VP16 reporter signal in NR2E3 counterscreen. shares compounds with NR2E3 ag-2. CHO-S GAL4-VP16 luciferase reporter, luminescence. inhibition, % at 3.98 µM. hit rate 29% among 2,300;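 active means mean inhibition above a cutoff equal to the average over all tested compounds plus one standard deviation, cut at about 70% in these data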;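 further: luciferase from a UAS reporter driven by GAL4-VP16 transactivation; 0% = DMSO with VP16-transfected cells and 100% = DMSO with cells lacking VP16; higher means less reporter light so more repression of VP16 activity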
Starred values were filed as active, the others as inactive; i = inactive; . = not tested or not shown.

SMILES | NR2E3 ag-1 | Rev-erbA mod | NR2E3 ag-2 | PG9 Ab binder | Neddyl block | NR2E3 ag confirm | GAL4-VP16 luc
Cc1cc(C(=O)NC2CCCc3c2cnn3-c2ccc(C(C)(C)C)cc2)nn1C (centres undefined) | -5 | 4 | 101* | -1 | i | 94* | 82*
O=c1[nH]nc(Cc2ccc(Cl)cc2)c2ccccc12 | 3 | 1 | -19 | -1 | i | . | .
CCNC(=O)Nc1cc(S(=O)(=O)Nc2ccc(OC)cc2)ccc1N1CCOCC1 | 0 | . | 85* | . | i | 84* | 76*
O=C(NCc1ccccc1)[C@H]1CCCN1C(=O)[C@H]1CCCN1C(=O)C1CCCCC1 | . | 0 | . | 0 | . | . | .
O=C(Nc1ccc(/C=C/c2nc3ccccc3o2)cc1)c1c(F)cccc1F | -3 | 5 | -164 | 1 | . | . | .
COC(=O)[C@]12C[C@H](CC(=O)NCCc3ccccc3OC)C(=O)N(Cc3ccccc3)C1=C[C@H](COCc1ccccc1)O[C@@H]2C | . | -1 | . | . | . | . | .
O=C(CCCOc1ccc(Cl)cc1Cl)NCCc1ccccn1 | 0 | -5 | -6 | -2 | i | . | .
CCC(c1nnnn1-c1ccc2c(c1)OCCO2)N1CCN(c2ccc(F)cc2)CC1 (centres undefined) | . | . | 54 | . | i | 53 | 48
Nc1nc(F)nc2c1ncn2[C@@H]1O[C@H](CO)[C@@H](O)[C@H]1O | 3 | -1 | 103* | 0 | i | 100* | 99*
Cc1nn(Cc2c(F)c(F)c(F)c(F)c2F)c(C)c1NC(=O)c1cccc(COc2ccccc2Cl)c1 | 2 | 0 | -186 | -2 | i | . | .
Cc1csc2c(N3CCN(C(=O)c4ccc(C(C)(C)C)cc4)CC3)ncnc12 | -4 | -2 | 77* | 2 | i | 97* | 84*
Nc1ccc(-c2cc3ccccc3oc2=O)cc1 | -1 | -1 | 52 | -1 | i | 58 | 51
Cc1nccc(-c2cccc(N/N=C(\C#N)C(=O)c3ccccc3)c2)n1 | 3 | 3 | 8 | -2 | i | . | .
O=C(NCc1cccc(Cl)c1)c1cc(COc2ccc3ncccc3c2)on1 | -4 | -2 | 76* | 0 | i | 95* | 79*
Brc1ccc2ncnc(NCc3ccccc3)c2c1 | 2 | -1 | 65 | 0 | i | 91* | 85*
c1ccc(CNc2ncnc3c2oc2ccccc23)nc1 | 2 | 8 | -52 | 3 | i | . | .
COc1ccc(F)cc1-c1cc(C(=O)Nc2ccc(NC(C)=O)cc2)[nH]n1 | . | 5 | -21 | 3 | i | . | .
COCCCNC(=O)c1oc(=O)c2ccccc2c1-c1ccc(C)cc1 | . | -7 | . | . | . | . | .
Cc1csc2c(N3CCN(C(=S)Nc4ccc(C(F)(F)F)cc4)CC3)ncnc12 | -2 | 0 | 92* | 1 | i | 96* | 87*
O=c1[nH]c(=O)n(C2OC(CO)C(O)C2O)cc1F (centres undefined) | . | . | 49 | . | i | 17 | 6
COc1cc(NS(=O)(=O)c2ccc(C)cc2)c2ncccc2c1 | 0 | 1 | 82* | -1 | . | -20 | 3
Cc1ccc(C2CC(c3cccs3)=NN2C(=O)CCl)cc1 (centres undefined) | 2 | -2 | -22 | -2 | . | . | .
COc1cccc(N2CCN(CC(=O)NCc3ccc(Cl)cc3)CC2)c1 | . | 1 | . | . | . | . | .
CC(=O)Nc1ccc(Sc2ccc([N+](=O)[O-])o2)cc1 | . | -2 | 72* | 1 | i | 93* | 4
CCN1CCN(Cc2ccc(NC(=O)c3ccc(C)c(NC(=O)c4ccno4)c3)cc2C(F)(F)F)CC1 | 2 | -3 | 37 | -3 | i | 55 | 15
SMILES | NR2E3 ag-1 | Rev-erbA mod | NR2E3 ag-2 | PG9 Ab binder | Neddyl block | NR2E3 ag confirm | GAL4-VP16 luc
CSc1nnc2c(=O)[nH]c(=O)n(C)c2n1 | . | -10 | 14 | -2 | i | . | .
COc1ccc(CNC(=O)c2ccc3ccccc3n2)cc1OC | -1 | -4 | 85* | 0 | i | 60 | 44
CCOC(=O)C1=CC[C@@H](c2ccccc2)C(C#N)(C#N)[C@H]1/C=C/c1ccccc1 | . | 1 | . | 1 | . | . | .
Cc1cc(C(=O)OCC(=O)Nc2ccc(F)cc2)c(C)o1 | 1 | 5 | 74* | 1 | i | -13 | 11
C[C@@H]1CN([C@@H](C)CO)S(=O)(=O)c2ccc(Br)cc2O[C@H]1CN(C)Cc1ccccn1 | . | 1 | -14 | 1 | i | . | .
O=[N+]([O-])c1cc(C(F)(F)F)cc([N+](=O)[O-])c1NCCNC(=S)Nc1ccc(Cl)c(Cl)c1 | 2 | 9 | 65 | -1 | i | 98* | 25
Cc1cc2c(NCCc3ccccc3)ncnc2s1 | -1 | 2 | 56 | 0 | i | 90* | 73*
O=C(CSc1nc2ccccc2c(=O)[nH]1)Nc1ccc(N2CCOCC2)c(Cl)c1 | 5 | 3 | 49 | -2 | i | 27 | 46
Cc1cc(=O)[nH]c2c3ccccc3nn12 | -2 | 12 | -16 | 0 | i | . | .
Cc1cc(=O)[nH]c(SCC(=O)Nc2ccc3c(c2)CCC3)c1C#N | 0 | 1 | 55 | 1 | i | 39 | 41
COc1ccc(Cn2c(C)nc3c(c(=O)c4ccccc4n3C)c2=O)cc1 | -5 | 4 | -20 | -2 | i | . | .
FC(F)(F)c1cc(Cc2nc3ccccc3n2C(CCc2ccccc2)c2nc3ccccc3[nH]2)cc(C(F)(F)F)c1 (centres undefined) | . | 4 | . | 0 | i | . | .
Cc1ccc(-c2nc3ncccc3o2)cc1NC(=O)CC(C)C | -1 | 6 | -8 | -1 | . | . | .
Cc1cccc(N2CCN(C(=O)c3ccc(S(=O)(=O)N(C)c4ccccc4)cc3)CC2)c1C | . | -2 | 20 | 2 | i | . | .
CCn1c(-c2ccccc2)c[nH]c1=S | 5 | 11 | 12 | 0 | i | . | .
CC(C)(C)c1ccc(NC(=O)COC(=O)c2ccc3ncsc3c2)cc1 | -1 | 0 | -11 | 1 | i | . | .
COc1ccc2c(c1)CCCN2C(=O)C1CCCN(S(=O)(=O)c2ccccc2)C1 (centres undefined) | . | 4 | . | . | . | . | .
CCOC(=O)C1=C(CC)Nc2ccccc2N/C1=N\S(=O)(=O)c1cc(Br)ccc1Br | . | 1 | 57 | -1 | i | 88* | 58
CCc1c(C)nc(SCC(=O)c2cccs2)c(C#N)c1C | -3 | 3 | -242 | -3 | i | . | .
COc1cccc2c1C(=O)C=C(C)C2=O | -19 | 1 | -65 | -1 | i | . | .
Nc1cc(S(=O)(=O)Nc2ccc(Cl)cc2)ccc1N1CCOCC1 | -1 | -2 | 55 | 3 | i | 85* | 64
O=C(O)CC1(CC(=O)Nc2nccs2)CCCCC1 | . | -3 | 25 | -1 | i | . | .
C=CCN1[C@@H](C)COc2cc(F)ccc2S1(=O)=O | . | 2 | . | . | . | . | .
Cc1nc2ccccc2c2c1CC(C(C)(Cl)Br)O2 (centres undefined) | -2 | 4 | 62 | 0 | i | 78* | 68

High-throughput results deposited in PubChem BioAssay by several laboratories.
